Data published in ChEMBL document CHEMBL1129565, “Selective inhibitors of monoamine oxidase. 3. Structure-activity relationship of tricyclics bearing imidazoline, oxadiazole, or tetrazole groups” (J Med Chem, 1996).
pIC50, pKi: −log10 of the molar value.

Experiments:
[1] = molecular target: T1, Amine oxidase [flavin-containing] A (Rattus norvegicus, UniProt P21396); assay: Inhibitory concentration against rat brain mitochondrial monoamine oxidase A
T1 sequence (P21396 whole entry): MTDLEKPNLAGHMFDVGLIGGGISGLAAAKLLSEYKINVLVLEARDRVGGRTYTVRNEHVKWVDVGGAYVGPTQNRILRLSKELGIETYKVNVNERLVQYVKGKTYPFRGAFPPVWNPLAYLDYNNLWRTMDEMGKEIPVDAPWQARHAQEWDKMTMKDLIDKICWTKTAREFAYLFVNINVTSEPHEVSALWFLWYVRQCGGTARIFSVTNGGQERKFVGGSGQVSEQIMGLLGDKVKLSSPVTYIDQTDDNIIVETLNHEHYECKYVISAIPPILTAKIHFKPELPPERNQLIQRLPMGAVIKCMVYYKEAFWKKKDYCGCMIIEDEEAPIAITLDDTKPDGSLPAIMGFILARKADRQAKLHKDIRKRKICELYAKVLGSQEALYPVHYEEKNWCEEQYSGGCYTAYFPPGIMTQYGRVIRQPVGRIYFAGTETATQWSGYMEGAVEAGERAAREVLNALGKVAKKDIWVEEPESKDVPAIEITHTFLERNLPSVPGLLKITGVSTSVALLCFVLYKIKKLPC
Summary of the method: (§1)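 Rat brain mitochondrial MAO extract preincubated with inhibitor 15 min at 37 °C in 50 mM potassium phosphate pH 7.4. [3H]serotonin added at 0.2 μM final, then 20 min incubation. Pargyline 2 mM blanks. Stopped with HCl, products extracted into ethyl acetate/toluene and counted radiometrically. Triplicates; IC50 from mean % inhibition vs log concentration.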

[2] = molecular target: T1, Amine oxidase [flavin-containing] A; assay: Inhibition of the enzyme Monoamine oxidase A which was not completely reverserved after 24 hr of dialysis after po administration to rat (brain); assay type: organism-based; details: in vivo
[3] = molecular target: T2, Amine oxidase [flavin-containing] B (Rattus norvegicus, UniProt P19643); assay: Inhibitory activity against rat brain mitochondrial Monoamine oxidase B at 1 uM
T2 sequence (P19643 whole entry): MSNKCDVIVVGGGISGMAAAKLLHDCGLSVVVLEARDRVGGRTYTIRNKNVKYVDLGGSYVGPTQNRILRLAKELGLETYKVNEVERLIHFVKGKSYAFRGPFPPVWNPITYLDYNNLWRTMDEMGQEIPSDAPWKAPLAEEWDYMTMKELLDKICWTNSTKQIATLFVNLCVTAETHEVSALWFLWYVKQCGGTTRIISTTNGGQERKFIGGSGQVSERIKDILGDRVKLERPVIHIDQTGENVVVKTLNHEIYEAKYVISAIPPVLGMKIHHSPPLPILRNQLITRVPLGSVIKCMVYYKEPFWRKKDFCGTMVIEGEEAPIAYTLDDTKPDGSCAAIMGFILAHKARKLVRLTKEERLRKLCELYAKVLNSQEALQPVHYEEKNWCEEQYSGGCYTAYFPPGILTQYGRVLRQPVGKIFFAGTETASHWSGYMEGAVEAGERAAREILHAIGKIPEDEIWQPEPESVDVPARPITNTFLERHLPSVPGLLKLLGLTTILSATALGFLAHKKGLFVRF
Summary of the method: as §1, with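 “[14C]phenethylamine” for “[3H]serotonin”, “10” for “0.2”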

[4] = molecular target: T1, Amine oxidase [flavin-containing] A; assay: Inhibitory concentration against rat brain mitochondrial Monoamine oxidase A at 1 uM; summary of the method: as §1
[5] = molecular target: T1, Amine oxidase [flavin-containing] A; assay: Inhibitory concentration against rat brain mitochondrial Monoamine oxidase A at <1 uM; summary of the method: as §1
[6] = molecular target: T2, Amine oxidase [flavin-containing] B; assay: Inhibitory activity against rat brain mitochondrial Monoamine oxidase B at < 1 uM
Summary of the method: as §1, with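 “[14C]phenethylamine” for “[3H]serotonin”, “10” for “0.2”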

[7] = molecular target: T1, Amine oxidase [flavin-containing] A; assay: Inhibition of the enzyme Monoamine oxidase A which was not completely reverserved after 24 hr of dialysis
Summary of the method: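 Reversibility: MAO extract preincubated with or without inhibitor 15 min at 37 °C, in duplicate, then dialysed 24 h at 4 °C with shaking against 0.1 M potassium phosphate pH 7.4, 5% sucrose, 1 mM dithiothreitol, buffer changed ca. 3 and 19 h. Undialysed portions held at 4 °C; both assayed together for MAO activity.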

[8] = molecular target: T2, Amine oxidase [flavin-containing] B; assay: Inhibitory activity against rat brain mitochondrial Monoamine oxidase B
Summary of the method: as §1, with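 “[14C]phenethylamine” for “[3H]serotonin”, “10” for “0.2”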

[9] = molecular target: T1, Amine oxidase [flavin-containing] A; assay: Inhibitory concentration against rat brain mitochondrial Monoamine oxidase A at 0.1 uM; summary of the method: as §1
[10] = molecular target: T2, Amine oxidase [flavin-containing] B; assay: Inhibitory activity against rat brain mitochondrial Monoamine oxidase B at 0.1 uM
Summary of the method: as §1, with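 “[14C]phenethylamine” for “[3H]serotonin”, “10” for “0.2”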

[11] = molecular target: T2, Amine oxidase [flavin-containing] B; assay: Inhibitory activity against rat brain mitochondrial Monoamine oxidase B at 0.3 uM
Summary of the method: as §1, with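 “[14C]phenethylamine” for “[3H]serotonin”, “10” for “0.2”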

[12] = molecular target: T1, Amine oxidase [flavin-containing] A; assay: Ex vivo value for inhibition of MAO A of rats sacrificed 2 hr after po administration; assay type: organism-based
Summary of the method: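 Rats dosed orally, killed 2 h later; brain MAO A inhibition then measured ex vivo.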

[13] = molecular target: T1, Amine oxidase [flavin-containing] A; assay: Inhibition of the enzyme MAO A which was not completely reverserved after 24 hr of dialysis after po administration to rat (brain); assay type: organism-based; details: in vivo
[14] = molecular target: T2, Amine oxidase [flavin-containing] B; assay: Inhibitory activity against rat brain mitochondrial Monoamine oxidase B at 10 uM
Summary of the method: as §1, with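 “[14C]phenethylamine” for “[3H]serotonin”, “10” for “0.2”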

Row | SMILES | pIC50 [1] | inhibition at 1 µM [3] [%] | inhibition at 1 µM [4] [%] | further results
1 | NCCNc1ccc2c(c1)C(=O)c1ccc(C3=NCCN3)cc1S2(=O)=O | 6.52 | 11 | – | Reversible [2]: 20%
2 | O=C1c2ccc(C3=NCCN3)cc2S(=O)(=O)c2cc(C(F)(F)F)ccc21 | – | 10 | 12 | –
3 | O=c1c2ccccc2sc2c(C3=NCCN3)cccc12 | – | 10 | 7 | –
4 | O=S1(=O)c2ccccc2C(O)c2ccc(C3=NCCN3)cc21 (centres undefined) | – | 10 | 20 | –
5 | CC(=O)N1CCN=C1c1ccc2c(c1)S(=O)(=O)c1ccc(F)cc1C2=O | – | – | – | Inhibition [5]: 4%; Inhibition [6]: -11%
6 | Cc1ccc(C)c2c1[nH]c1ccc(C3=NCCN3)cc12 | – | 10 | 62 | –
7 | O=c1c2ccccc2sc2cc(C3=NCCN3)ccc12 | 6.00 | 14 | – | –
8 | CCCOc1ccc2sc3cc(-c4nnc(C)o4)ccc3c(=O)c2c1 | 7.22 | – | – | Reversible [7]: 10%; pIC50 [8]: 6.00
9 | c1ccc2c(c1)Oc1ccc(C3=NCCN3)cc1S2 | 7.00 | – | – | Reversible [7]: 46%; pIC50 [8]: 5.00
10 | c1cc2c3c([nH]c2cc1C1=NCCN1)CCCC3 | – | 9 | 20 | –
11 | CCNc1ccc2c(c1)C(=O)c1ccc(C3=NCCN3)cc1S2(=O)=O | 8.00 | 0 | – | Reversible [2]: 0%
12 | O=c1c2ccc(-c3nnn(CCO)n3)cc2oc2ccc(OCCO)cc12 | – | – | – | Inhibition [5]: 29%; Inhibition [6]: 18%
13 | Cn1nnnc1-c1ccc2c(c1)S(=O)(=O)c1ccccc1C2=O | – | – | – | inhibition at 0.1 µM [9]: 53%; inhibition at 0.1 µM [10]: 1%
14 | CC(C)c1ccc2sc3cc(-c4nn[nH]n4)ccc3c(=O)c2c1 | – | 5 | 24 | –
15 | Cn1nnc(-c2ccc3c(=O)c4cc(OCCO)ccc4oc3c2)n1 | – | – | 64 | Inhibition [6]: 21%
16 | CCCc1ccc2c(c1)C(=O)c1ccc(C3=NCCN3)cc1S2(=O)=O | 7.40 | – | – | Reversible [7]: 2%; inhibition at 0.3 µM [11]: 0%
17 | COc1ccc2c(c1)C(=O)c1ccc(C3=NCCN3)cc1S2(=O)=O | 8.00 | 33 | – | Reversible [7]: 5%
18 | [O-][S+]1c2ccccc2Sc2ccc(C3=NCCN3)cc21 (centres undefined) | – | 14 | 14 | –
19 | COc1ccc2c(c1)C(=O)c1ccc(-c3nnn(C)n3)cc1S2(=O)=O | 8.70 | – | – | Reversible [7]: 29%; pIC50 [8]: 7.22
20 | O=S1(=O)c2ccccc2-c2cc(-c3nn[nH]n3)ccc21 | – | 0 | 9 | –
21 | c1cc2c(cc1C1=NCCN1)Sc1cc(C3=NCCN3)ccc1O2 | 6.00 | – | – | pIC50 [8]: 5.00

Second part, led by results:

Row | pIC50 [1] | inhibition at 1 µM [3] [%] | inhibition at 1 µM [4] [%] | SMILES | further results
22 | – | 16 | 41 | O=S1(=O)c2ccccc2-c2cc(C3=NCCN3)ccc21 | –
23 | – | 5 | 37 | O=C1c2ccccc2S(=O)(=O)c2cc(C3=NCCCN3)ccc21 | –
24 | – | 45 | 36 | CCn1nnc(-c2ccc3c(c2)S(=O)(=O)c2ccccc2C3=O)n1 | –
25 | – | 5 | 53 | Cc1ccc2c(c1)S(=O)(=O)c1cc(C3=NCCN3)ccc1C2=O | –
26 | – | 18 | 27 | CN1CCN=C1c1ccc2c(c1)S(=O)(=O)c1ccccc1C2=O | Inhibition ([3]; 1 µM): 11%
27 | 8.00 | – | – | CCc1ccc2c(c1)C(=O)c1ccc(C3=NCCN3)cc1S2(=O)=O | pKi [12]: 8.40; Reversible [13]: 11%; inhibition at 10 µM [14]: 27%
